Laboratory results: the EternaBench riboswitch data

Tested on: MS2 coat protein
Assay: apparent Kd, MS2 coat protein; higher = weaker binding; RNA-MaP array; FMN 200 µM where present
Procedure, shortened: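 The apparent Kd is the median of filtered binding-curve fits, one per cluster, to green signal normalised to red-channel RNA signal and control-cluster median Fmax. The clusters were on Illumina sequencing chips, and stalled E. coli RNA polymerase had transcribed the designs on them. Titration used SNAP-549-labelled MS2 coat protein from 0.7 or 1.5 nM, doubling to 3 µM, without and then with constant ligand, in 100 mM Tris-HCl pH 7.5, 80 mM KCl, 4 mM MgCl2, BSA, DTT, yeast tRNA and Tween-20.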

[1] = designed as: ON switch for flavin mononucleotide, no ligand
[2] = ligand present: flavin mononucleotide, designed as: ON switch for flavin mononucleotide
[3] = designed as: OFF switch for flavin mononucleotide, no ligand
[4] = ligand present: flavin mononucleotide, designed as: OFF switch for flavin mononucleotide

Sequence	apparent Kd [1] [nM]	apparent Kd [2] [nM]	apparent Kd [3] [nM]	apparent Kd [4] [nM]
GGGCGGAAUACAUGAGGAUCACCCAUGUCAGAAAGGGUAAUCAGAAGGUACUAUUAGAGAAAGAGUAAGGAUAUGAAUCCGCCC	906	158	–	–
GUGAGCUCGUGAGGAUAUACAACACUGCUUCGGCAGUGUAUUAAGAUCACAUGAGGAUCACCCAUGUAGAAGGCACGAGCUGAU	–	–	14.5	272
AUUAUUGGCUAAGGAUAUGGAUACAUGAGGAUCACCCAUGUAUAAUUUGUGAUCAUAUAAAUGAUCCAGAAGGUAGCUGUUUAU	–	–	81.6	220
AUAGUAUAGCAAGGAUAUCGAUUUAGUUUGUUACGAGAAGGUGCUUUAGUUUAUACCUCUUGUUUACAUGAGGAUCACCCAUGU	–	–	23.1	20.6
CAGGUAGACUGAGGAUAUACAUGACUUAGUCUAUCUAGGUCAUUAACCACAUGAGGAUCACCCAUGUAGAAGGCAGUCUGCCUG	–	–	16.3	19.6
UACGGACAUGAGGAUCACCCAUGUGAGGAUAUCGGUACCGAUAGCAUAAUCUGCUCGGCGAGAAGGCACAGCGU	–	–	29.8	42.8
AUGAAGAGGCAAGGAUAUCGAGUGCUGGGCCUAUACAUGAGGAUCACCCAUGUCCUGGCAGGACGUGAGAAGGUGUAUCUAAUA	217	343	–	–
UUUUACAUAGGAUAUAGUCUUUUUUACAUGAGGAUCACCCAUGUCUCUCUUUUUUUUUUUCUAGAAGGAUGUUUUU	–	–	42.9	30.9
GUUUCUAUAAGUUAUAAUAAAUAGUCAGAAGGUGAUACUACGACAUGAGGAUCACCCAUGUUUUUCAAGGAUAUGAUGUUACUC	373	50	–	–
UGGUACAUCAUAGGAUAUCGUGUGUAAACAUGAGGAUCACCCAUGUCAUACGAGAGUAUGUCGAUCGAGAAGGGUGAUGUACCU	75.2	25.8	–	–
AUGUUACAUGAGGAUCACCCAUGUGAGGAUAUGUGUACCGGUAAAAAAGUGUCUGGCCACAGAAGGCAUUUGGA	–	–	29.4	33
CUGUCGAUAUCAGGAUAUCGAUUAAUUACAUGAGGAUCACCCAUGUUGACAUGGAAUAUAACUUGCGAGAAGGGAUUACGAUAG	28.3	22.3	–	–
CUUUCGUGAGGAUAUGUGGCUUCAAUCGUGAGAUCGAGGCUACAGAAGGCACAUGAGGAUCACCCAUGUUCCUC	–	–	37.9	388
UUAAUCAUGUAGAAGGACGGAUAUUAAGAGUACGUAGGAUAUACAGCAGACAUGAGGAUCACCCAUGUGAACAUGGUACAUAGG	–	–	180	55
AUGCUAUACGAAGGAUAUGGUUACAUGAGGAUCACCCAUGUUAUGAUUGGUUACUUGUUUAGUUUCCAGAAGGUCGUAUAGCUA	–	–	58.1	232
UGUCGGAGGAGAGGAUAUUACAUGAGGAUCACCCAUGUAUGAACCAAUAGCUGGAAACAGCAAUGUAAGAAGGCUGCUCCGACA	–	–	8.17	81.4
GGUUGGCGAGGAUAUACAUGAGGAUCACCCAUGUGGUCCUGCGAUAGAAUAGCCCUUUGUAGAAGGCGCGGGUC	–	–	44	38
UUAAUUAAUUAAUUAUACAUGAGGAUCACCCAUGUAAGUGAUCAGGAUAUCAGCUCGAAUAGAGCUGAGAAGGGAUCCAUGUAA	117	83	–	–
AAAUUUUGUCAAGGAUAUGUAUAAAAGAGUUGAAAACAUGAGGAUCACCCAUGUAUAUGGUGGGAACAGAAGGUGAAUAAGUAA	–	–	190	182
GCCAUCGCAUGAGGAUAUGGACAGCUUUGCUGUCCAGAAGGCAUGUCAAUAGACAUGAGGAUCACCCAUGUAGUUAAGAUGGCA	771	52.2	–	–
GGUCCAUCAUGAGGAUAUGGCACCUUAUUGGUGCCAGAAGGCAUGUCUAUAGACAUGAGGAUCACCCAUGUAAUAAAUUGGACC	790	46.4	–	–
CGCACUUAGCGAGGAUAUGUUAAACAUGAGGAUCACCCAUGUGAUUUAGUAUCAAUUUUAGUGAAACAGAAGGCGCUUAGUGCG	–	–	17.6	14.9
ACCUUACUGGUCAGGAUAUACAGUCUUUGGUGUGUGUAGAAGGGACAUGAGGAUCACCCAUGUAGGUUGCAUUA	–	–	164	172
CAGCUGAAAGUCAGGAUAUCUAGAGCUGCGGCUCUAGAGAAGGGACAUGAGGAUCACCCAUGUCACUCCAGCUG	–	–	16.4	18.3

Sequence	apparent Kd [1] [nM]	apparent Kd [2] [nM]	apparent Kd [3] [nM]	apparent Kd [4] [nM]
UAUUUAAGAGGAUAUACAUGAGGAUCACCCAUGUAUAUUAAUAUACAUGAUUUUUUAUGUAGAAGGCUUGGGUA	–	–	25.5	58.4
AAAACAUGAGGAUCACCCAUGUAAAUAUCGGUUAAUUGUUGUGAGGAUAUACUAAAUUUUAAGAAGUAGAAGGCACUGGGUACA	–	23.9	–	–
GGGAGACAUGAGGAUCACCCAUGUGAAAACGUGCGAGGAUAUGUAUGGAAACCAUACUGUACAGAAGGCGUUUGUC	50.2	47.7	–	–
GAAGCACACAUUAACAUGAGGAUCACCCAUGUCAAAAGACAUGAGGAUAUGGAUCUGAAGAAGAUCCAGAAGGCAUUGUGCUAA	388	25.6	–	–
CUGAUGUGAGGAUAUCAACGCCAUGUCUUUGACAUGGCGCAUGAGAAGGCACAUGAGGAUCACCCAUGUACUUC	–	–	23.3	125
CUGACGAUGUAAGGAUAUGCUGAGGAUAACUCAGCAGAAGGUACAUGAGGAUCACCCAUGUAAUAAGAUCAAUAAUAACGUCAG	–	–	15.3	32.1
AAAAAAAAUGUGUAGGAUAUCAGUAAAAAUACAUGAGGAUCACCCAUGUUCAAAAAAAAAAAAACUGAGAAGGACACGGGAAGUCC	48.5	30.3	–	–
UCUGGUCGAGGAUAUGCAAUCGUGCUUCGGCACGUAAGAUCACAUGAGGAUCACCCAUGUAGAAGGCGACCAGA	–	–	22.3	78.3
AAGUUUGUACGAGGAUAUCAGUUGUAUCUAAAUUCAACAUGAGGAUCACCCAUGUUGCAAUAGGGUGAGAAGGCGUGUGGGCAA	44.6	37.9	–	–
UCGUGAAGGACAGGAUAUGGACAUGAGGAUCACCCAUGUACAUGGGAAUAUAUACUGAAUUUGUACUAGAAGGGUUACAUAAAC	–	–	30.9	19.8
GUAGCAUACCGAGGAUAUUCACCGGAAACGGAAACAUGAGGAUCACCCAUGUGGCGAAAGCCUUGGGAGAAGGCGGAAUGCUAC	195	24.5	–	–
GCACUGGAUGUAGGAUAUCAGGACGAUAAGUCCUGAGAAGGACAUGAGGAUCACCCAUGUAACUCAAACCAGUGCUAUAAUAUA	–	–	16.2	27.2
GCGAUUUUGUAAGGAUAUACACGAGUUUCAAGUGUAGAAGGUACUUACAUGAGGAUCACCCAUGUAUACUUGGAUAAUAGUCGC	27.9	23.3	–	–
GUGAGACAUGAGGAUCACCCAUGUCAGGAUAUGAUACUAUGUACUUCGGUACAUAGUAUCAGAAGGGACAGUGA	–	–	53.6	66.7
AGUUAAUGCACAUGAGGAUCACCCAUGUCACUUUAUAGGAGACAGGAUAUGCAUGCCAUCAAUGUGCAGAAGGGUCACCACCGA	85.6	147	–	–
GGGUUGUGAGGAUAUUAGUUGUACGUCAAUAGACGUAUGGGUGAGAAGGCACAUGAGGAUCACCCAUGUUCCUG	–	–	–	126
UGCCUACAUGAGGAUCACCCAUGUGAGGAUAUCCUGCGAGGAUCAAAAGAUCCUCGUGGGAGAAGGCGCUUGGA	–	–	18.9	32.3
UACCACCGCACGGACACGUCGAGUCAGGAUAUACAUGAGGAUCACCCAUGUGAAGGCCGGUUCAUGUAGAAGGGACAGGCGUUG	–	–	49.8	100
CCUCGGAGUAAGGAUAUCAAUUUGUAGAUAGAUUGAGAAGGUACUACAUGAGGAUCACCCAUGUCCCGUCUCAA	–	–	14.7	16.4
GGAUAGGACAGAGGAUAUACGUGCUAAAGAUACUAGCAAAAUUUCCUCACAUGAGGAUCACCCAUGUAGAAGGCUGUCCUAUCG	–	–	17.8	466
UGCUUCGUGUAAGGAUAUGCAGCCGUUUCGGCUGCAGAAGGUACUAUAAUACAUGAGGAUCACCCAUGUCUCUCGCUUUGCGGG	63.6	29.4	–	–
UUGCUACAUGAGGAUCACCCAUGUCAGGAUAUUGUGUAUAGCGUGGAAGCUCUGUCGAUAAGAAGGGACUGUCU	–	–	25.6	23.3
AAUUAUUUACAGAAGGAGUAAGAUUAUGUAUUACUAGGAUAUGUUCACAUGAGGAUCACCCAUGUCAAAGUAGGUUUUUUAUGU	–	–	12.4	12.3
AUGCCCUGAGGAUAUCUCAUCUCGCACAUGAGGAUCACCCAUGUUCUUCUCUGGGUUUCGAGAGAAGGCAGGCCUA	–	–	701	366
